From ChEMBL document CHEMBL4665760, “Rational Design and Synthesis of Methyl-β-d-galactomalonyl Phenyl Esters as Potent Galectin-8N Antagonists” (J Med Chem, 2020) come the findings set out here.

One assay addresses T1, Galectin-8 (Homo sapiens, UniProt O00214).
T1 sequence (O00214 whole entry): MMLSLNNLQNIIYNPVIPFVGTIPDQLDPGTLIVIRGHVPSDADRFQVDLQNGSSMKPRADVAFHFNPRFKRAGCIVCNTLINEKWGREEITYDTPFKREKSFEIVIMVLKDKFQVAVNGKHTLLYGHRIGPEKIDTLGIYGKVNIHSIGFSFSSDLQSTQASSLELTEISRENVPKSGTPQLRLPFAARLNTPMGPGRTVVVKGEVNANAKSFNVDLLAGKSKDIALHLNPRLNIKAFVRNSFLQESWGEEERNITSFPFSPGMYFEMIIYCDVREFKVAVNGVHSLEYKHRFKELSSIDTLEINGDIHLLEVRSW
Briefly: Binding affinity to N-terminal domain of human galectin-8 (8-154 residues) by ITC assay. The gist of the method: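 Untagged galectin-8N (residues 8-154) was expressed in bacteria (IPTG induction 4 h, room temperature) and purified on lactosyl-Sepharose at 4 °C. Protein and ligand were in 20 mM Tris pH 7.5, 100 mM NaCl, 4 mM BME, 5% DMSO and degassed. Ligand (0.5 or 1 mM) was titrated into 100 µM protein over 20-25 × 2.5 µl injections, 150 s apart, at 298 K. Blank-corrected data were fitted to an independent-site model for Kd.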
For orientation: Isothermal titration calorimetry measures the heat released or taken up as one component is titrated into another.

For assay [1], the target named is T2, Galectin-8 (Homo sapiens) (UniProt O00214).
T2 sequence (whole entry): T1 sequence (O00214 whole entry)
Briefly: Antagonist activity at galectin-8 in human SUM159PT cells assessed as reduction in galectin-8-induced IL-8 mRNA expression at 1 uM incubated for 24 hrs by real-time PCR analysis. It counts as cell-based. As to conditions: filed as antagonist. The method, boiled down:
(§1)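 SUM159 triple-negative breast cancer cells in RPMI/10% FBS at 37 °C, 5% CO2, seeded at 50000 cells/cm². Galectin-8 (50 nM) stimulated, with or without compound. Dose-response run at 1, 10, 100 and 500 µM.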
On the technique in general: In qPCR the cycle at which signal appears reflects the starting amount.

Assay [2] concerns the target T2, Galectin-8 (Homo sapiens). Kind of assay: Antagonist activity at galectin-8 in human SUM159PT cells assessed as reduction in galectin-8-induced IL-8 mRNA expression at 500 uM incubated for 24 hrs by real-time PCR analysis. The class given is cell-based. The gist of the method:
(§2)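 SUM159 triple-negative breast cancer cells grown in RPMI with 10% FBS and penicillin/streptomycin at 37 °C, 5% CO2. Cells seeded at 50000 cells/cm², then incubated 24 h with compound at 500 µM, with or without 50 nM galectin-8. Means ± SEM from experiments done in duplicates.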

In assay [3] the target is T2, Galectin-8 (Homo sapiens). Kind of assay: Antagonist activity at galectin-8 in human SUM159PT cells assessed as reduction in galectin-8-induced IL-6 mRNA expression at 1 uM incubated for 24 hrs by real-time PCR analysis. The class given is cell-based. As to conditions: filed as antagonist. The gist of the method:
as §1

Assay [4] addresses T2, Galectin-8 (Homo sapiens). Kind of assay: Potency index, ratio of Kd for lactose to Kd for test compound for binding affinity to N-terminal domain of human galectin-8 (8-154 residues) by ITC assay. As to conditions: filed as antagonist.
For assay [5], the target named is T2, Galectin-8 (Homo sapiens). Briefly: Antagonist activity at galectin-8 in human SUM159PT cells assessed as reduction in galectin-8-induced IL-1beta mRNA expression at 500 uM incubated for 24 hrs by real-time PCR analysis. The class given is cell-based. The gist of the method: as §2
Assay [6] has as its target T2, Galectin-8 (Homo sapiens). Briefly: Antagonist activity at galectin-8 in human SUM159PT cells assessed as reduction in galectin-8-induced IL-6 mRNA expression at 500 uM incubated for 24 hrs by real-time PCR analysis. It counts as cell-based. The method, boiled down:
as §2

SMILES strings stand for the structures. The source made the active and inactive calls. No cut-off for these calls is given here.

As for `CO[C@@H]1O[C@H](CO)[C@H](O)[C@H](OC(=O)CC(=O)Oc2ccc(F)cc2)[C@H]1O`, at Galectin-8, the Kd stood at 5.72 µM. Further, the inhibition result in assay [1], in assay [2] (filed as antagonist), in assay [3] and in assay [6] (filed as antagonist) was “Active” each time. Moreover, the Ratio in assay [4] worked out at 7. Further, the Antagonist activity result in assay [5] (filed as antagonist) is “Active”.

`COc1ccc(OC(=O)CC(=O)O[C@H]2[C@@H](O)[C@@H](CO)O[C@@H](OC)[C@@H]2O)cc1` showed a Kd on Galectin-8 of 9.47 µM.

For the molecule `CO[C@@H]1O[C@H](CO)[C@H](O)[C@H](OC(=O)CC(=O)Oc2ccccc2)[C@H]1O`, at Galectin-8, the Kd was determined as 12.8 µM.

Molecule `COc1cc(OC)cc(OC(=O)CC(=O)O[C@H]2[C@@H](O)[C@@H](CO)O[C@@H](OC)[C@@H]2O)c1` had a Kd at Galectin-8 of 11 µM.

The molecule `CO[C@@H]1O[C@H](CO)[C@H](O)[C@H](OC(=O)CC(=O)OCc2ccccc2)[C@H]1O` returned a Kd on Galectin-8 of 9.17 µM. Moreover, the inhibition result in assay [1], in assay [2] (filed as antagonist), in assay [3] and in assay [6] (filed as antagonist) was “Active” in each case. Moreover, in assay [5] (filed as antagonist), the Antagonist activity result is “Active”.

With `CO[C@@H]1O[C@H](CO)[C@H](O)[C@H](OC(=O)CC(=O)Oc2ccc(Cl)cc2Cl)[C@H]1O`, binding at Galectin-8 was characterised by a dissociation constant (Kd) of 11.9 µM.

Molecule `COC(=O)CC(=O)O[C@H]1[C@@H](O)[C@@H](CO)O[C@@H](OC)[C@@H]1O` had a Kd on Galectin-8 of 24.9 µM. Moreover, the inhibition result in assay [2] and in assay [6] was “inactive” throughout. For the same molecule, the Antagonist activity result in assay [5] is “inactive”.

As for `CO[C@@H]1O[C@H](CO)[C@H](O)[C@H](OC(=O)CC(=O)O)[C@H]1O`, binding at Galectin-8 was characterised by a dissociation constant (Kd) of 33.6 µM. Besides, the inhibition entry in assay [2] and in assay [6] was “inactive” in each case. In assay [5], the Antagonist activity result was “inactive”.

The molecule `CC(=O)N[C@H]1[C@H]([C@H](O)[C@H](O)CO)O[C@@](O[C@H]2[C@@H](O)[C@@H](CO)O[C@@H](O[C@H]3[C@H](O)[C@@H](O)[C@H](O)O[C@@H]3CO)[C@@H]2O)(C(=O)O)C[C@@H]1O` gave a Kd on Galectin-8 of 2.3 µM.

Broadly, the Kd is the equilibrium constant for the complex coming apart.
